Measured values taken from ChEMBL document CHEMBL4765245 (Eur J Med Chem, 2020).

Assays:
HeLa = assay: (§1) Cytotoxicity against human HeLa cells assessed as reduction in cell viability incubated for 72 hrs measured by crystal violet based micro plate reader method; details: hela, 72 h
Procedure, shortened: (§2)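 Two-day-old confluent HeLa Ohio monolayers exposed to half-log dilutions (100 μM downward) in 2% FCS medium for 72 h at 37 °C, 5% CO2. Cells fixed and stained with crystal violet/formalin, dye eluted with acidified citrate-ethanol, OD read at 550/630 nm. Viability expressed relative to six mock-treated controls; CC50 is the mean of at least 3 tests.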

Coxsackievirus B3 [1] = assay: Antiviral activity against Coxsackievirus B3 Nancy infected in human HeLa cell line assessed as inhibition of virus-induced cytopathic effect measured after 48 hrs by crystal violet uptake assay; type: functional, organism-based
Procedure, shortened: (§3)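 HeLa Ohio monolayers, 2 days old and confluent, in MEM with 2% FCS. Serial half-log compound dilutions from 100 μM were added just before CVB3 infection. Activity was calculated per Pauwels against six cell and six virus controls; mean IC50 from ≥3 experiments.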

Coxsackievirus B3 [2] = assay: Antiviral activity against wild type Coxsackievirus B3 97927 infected in human HeLa cell line assessed as inhibition of virus-induced cytopathic effect measured after 48 hrs by crystal violet uptake assay; type: functional, organism-based; details: read-out: IC50
Procedure, shortened: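 Coxsackievirus B3 infection of 2-day-old HeLa Ohio monolayers in 2% FCS medium. Half-log dilutions from 100 μM added just before infection; guanidine hydrochloride served as positive control. Antiviral activity calculated per Pauwels; IC50 is the mean of at least 3 separate tests.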

Coxsackievirus B3 [3] = assay: Antiviral activity against pleconaril-resistant Coxsackievirus B3 97927 11207K/I1092 mutant infected in human HeLa cell line assessed as inhibition of virus-induced cytopathic effect measured after 48 hrs by crystal violet uptake assay; type: functional, organism-based; procedure, shortened: as §3
Coxsackievirus B3 [4] = assay: Antiviral activity against pleconaril-resistant Coxsackievirus B3 97927 11207M/I1092 mutant infected in human HeLa cell line assessed as inhibition of virus-induced cytopathic effect measured after 48 hrs by crystal violet uptake assay; type: functional, organism-based; procedure, shortened: as §3
Coxsackievirus B3 [5] = assay: Antiviral activity against pleconaril-resistant Coxsackievirus B3 97927 11207T/I1092 mutant infected in human HeLa cell line assessed as inhibition of virus-induced cytopathic effect measured after 48 hrs by crystal violet uptake assay; type: functional, organism-based; procedure, shortened: as §3
rhinovirus A2 = assay: Antiviral activity against Rhinovirus A2 infected in human HeLa cell line assessed as inhibition of virus-induced cytopathic effect measured after 72 hrs by crystal violet uptake assay; type: functional, organism-based
Procedure, shortened: (§4)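 HeLa Ohio monolayers, 1 day old, in 2% FCS medium. Compound added as serial half-log dilutions from 100 μM immediately before rhinovirus infection. Activity calculated per Pauwels; IC50 is the mean of at least 3 experiments.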

rhinovirus B5 = assay: Antiviral activity against Rhinovirus B5 infected in human HeLa cell line assessed as inhibition of virus-induced cytopathic effect measured after 72 hrs by crystal violet uptake assay; type: functional, organism-based
Procedure, shortened: as §4, with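 “infection. CPE read at 72 h by crystal violet staining, elution and OD 550/630 nm, with six cell and six virus controls per plate.” for “infection.”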

rhinovirus B14 = assay: Antiviral activity against Rhinovirus B14 infected in human HeLa cell line assessed as inhibition of virus-induced cytopathic effect measured after 72 hrs by crystal violet uptake assay; type: functional, organism-based; details: Rhinovirus B, HeLa, 72 h; read-out: IC50; procedure, shortened: as §4
[6] = Selectivity index, ratio of CC50 for human HeLa cells to IC50 for Coxsackievirus B3 Nancy infected in HeLa cell line assessed as inhibition of virus-induced cytopathic effect; type: toxicity; details: read-out: Selectivity Index
Procedure, shortened: (§5)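 SI calculated as CC50/IC50. Cytotoxicity: 2-day-old confluent HeLa Ohio monolayers were exposed to half-log dilutions from 100 μM in 2% FCS MEM for 72 h at 37 °C, then crystal violet stained, eluted and read at 550/630 nm. Antiviral: compound added just before CVB3 infection of 2-day-old HeLa; CPE scored by crystal violet at 48 h (Pauwels formula). Means from ≥3 tests each.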

[7] = Selectivity index, ratio of CC50 for human HeLa cells to IC50 for Coxsackievirus B3 97927 wild type infected in HeLa cell line assessed as inhibition of virus-induced cytopathic effect; type: toxicity; details: read-out: Selectivity Index; procedure, shortened: as §5
[8] = Selectivity index, ratio of CC50 for human HeLa cells to IC50 for pleconaril-resistant Coxsackievirus B3 97927 11207K/I1092 mutant infected in HeLa cell line assessed as inhibition of virus-induced cytopathic effect; type: toxicity; details: read-out: Selectivity Index; procedure, shortened: as §5
[9] = Selectivity index, ratio of CC50 for human HeLa cells to IC50 for pleconaril-resistant Coxsackievirus B3 97927 11207M/I1092 mutant infected in HeLa cell line assessed as inhibition of virus-induced cytopathic effect; type: toxicity; details: read-out: Selectivity Index; procedure, shortened: as §5
[10] = Selectivity index, ratio of CC50 for human HeLa cells to IC50 for pleconaril-resistant Coxsackievirus B3 97927 11207T/I1092 mutant infected in HeLa cell line assessed as inhibition of virus-induced cytopathic effect; type: toxicity; details: read-out: Selectivity Index; procedure, shortened: as §5
[11] = Selectivity index, ratio of CC50 for human HeLa cells to IC50 for Rhinovirus A2 infected in HeLa cell line assessed as inhibition of virus-induced cytopathic effect; type: toxicity; details: read-out: Selectivity Index
[12] = Selectivity index, ratio of CC50 for human HeLa cells to IC50 for Rhinovirus B5 infected in HeLa cell line assessed as inhibition of virus-induced cytopathic effect; type: toxicity; details: read-out: Selectivity Index
[13] = Selectivity index, ratio of CC50 for human HeLa cells to IC50 for Rhinovirus B14 infected in HeLa cell line assessed as inhibition of virus-induced cytopathic effect; type: toxicity; details: read-out: Selectivity Index
[14] = Elimination rate constant in Balb/c mouse at 100 mg/kg, IG measured upto 7 hrs by HPLC-MS method; type: ADME, organism-based; details: in vivo, po
Procedure, shortened: (§6)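 Male BALB/c mice (~20 g), food withheld 1 h before and after dosing; single 100 mg/kg intragastric dose as suspension in 0.5% CMC with one drop Tween-80. Blood taken at 0.5, 1, 2, 3, 5, 7 h (3 animals per time point); plasma MeCN-precipitated, HPLC-MS (ESI positive). Non-compartmental analysis: AUC by trapezium with extrapolation; CL = dose/AUC; Vd = CL/kel.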

[15] = Mutagenicity in Escherichia coli PQ37 at 10 mg/ml by SOS-chromotest; type: toxicity
[16] = Genotoxicity in Escherichia coli PQ37 assessed as zone of inhibition at 10 mg/ml measured on day 3 by SOS-chromo0test relative to control; type: toxicity; details: 72 h, time 3 day
[17] = AUC (0 to infinity) in Balb/c mouse at 100 mg/kg, IG measured upto 7 hrs by HPLC-MS method; type: ADME, organism-based; parameters: route […], dose 100 mg/kg, time <=7; details: in vivo, po; procedure, shortened: as §6
[18] = Clearance in Balb/c mouse at 100 mg/kg, IG measured upto 7 hrs by HPLC-MS method; type: ADME, organism-based; details: in vivo, po; procedure, shortened: as §6
[19] = Volume of distribution in Balb/c mouse at 100 mg/kg, IG measured upto 7 hrs by HPLC-MS method; type: ADME, organism-based; details: in vivo, po; procedure, shortened: as §6
[20] = as §1; details: HeLa cells; procedure, shortened: as §2
[21] = Enterovirus B, Nancy, HeLa, 48 h, read-out: IC50
[22] = Enterovirus B, 97927, HeLa, 48 h
[23] = Rhinovirus A, HeLa, 72 h, read-out: IC50
[24] = Rhinovirus B, HeLa, 72 h, read-out: IC50

SMILES | CC50 (HeLa) [nM] | IC50 (Coxsackievirus B3 [1]; [21]) [nM] | IC50 (Coxsackievirus B3 [2]; [22]) [nM] | IC50 (Coxsackievirus B3 [3]; read-out: IC50) [nM] | IC50 (Coxsackievirus B3 [4]) [nM] | IC50 (Coxsackievirus B3 [5]; read-out: IC50) [nM] | IC50 (rhinovirus A2; [23]) [nM] | IC50 (rhinovirus B14) [nM] | Activity [15] | inhibition zone (IZ) [16] [mm] | IC50 (rhinovirus B5) | further results
Cc1cc(-c2noc(C(F)(F)F)n2)ccc1OCCCc1cc(C(=O)N(C)C)no1 | 13400 | 2760 | 20 | 4790 | 10 | 10 | 860 | 90 | Non-Toxic | 0 |  | IC50 (rhinovirus B5; [24]): 5250 nM; selectivity ratio [6]: 4.9; selectivity ratio [7]: 669; selectivity ratio [8]: 2.8; selectivity ratio [9]: 1340; selectivity ratio [10]: 1340; selectivity ratio [11]: 15.6; selectivity ratio [12]: 2.6; selectivity ratio [13]: 149; Kel [14]: 0.4373 h⁻¹; AUC [17]: 3015.5 ng·h/mL; clearance [18]: 0.66 L/h; Vd [19]: 1.52 L
CCOC(=O)c1cc(CCCOc2ccc(-c3noc(C(F)(F)F)n3)cn2)on1 |  |  | 10300 |  |  |  |  | 1990 |  |  | Not Active | CC50 at 72 h [20]: > 100000 nM; IC50 (Coxsackievirus B3 [1]): Not Active; IC50 (rhinovirus A2): Not Active
CN(C)C(=O)c1cc(CCCOc2ccc(-c3noc(C(F)(F)F)n3)cc2[N+](=O)[O-])on1 | 22500 | 1660 | 3 | 6460 | 1 | 30 | 670 | 280 | Non-Toxic | 0 |  | IC50 (rhinovirus B5; [24]): 7630 nM
Cc1cc(-c2noc(C(F)(F)F)n2)cc(C)c1OCCCc1cc(C(=O)N(C)C)no1 | 13200 |  | 20 | 6330 | 30 | 1010 | 120 | 120 | Non-Toxic | 0 |  | 
CNC(=O)c1cc(CCCOc2c(C)cc(-c3noc(C(F)(F)F)n3)cc2C)on1 | > 100000 |  | 60 |  | 370 |  | 200 | 20 | Non-Toxic | 0 |  | IC50 (Coxsackievirus B3 [3]): Not Active; IC50 (Coxsackievirus B3 [5]): Not Active
COc1cc(-c2noc(C(F)(F)F)n2)cc([N+](=O)[O-])c1OCCCc1cc(C(=O)N(C)C)no1 | 25600 | 14500 | 365 |  | 880 | 840 | 320 | 200 |  |  | Not Active | IC50 (Coxsackievirus B3 [3]): Not Active
CN(C)C(=O)c1cc(CCCOc2ccc(-c3noc(C(F)(F)F)n3)cc2C(F)(F)F)on1 | 19200 | 2240 |  | 7180 | 160 | 540 | 320 | 6760 | Non-Toxic | 0 | Not Active | IC50 (Coxsackievirus B3 [2]): 160 nM
COC(=O)c1cc(CCCOc2c(C)cc(-c3noc(C(F)(F)F)n3)cc2C)on1 | 35400 | 17900 | 60 | 20400 | 1530 | 12800 | 360 | 370 |  |  | Not Active | 
